In ChEMBL document CHEMBL1147022, “Studies on synthesis and evaluation of quantitative structure-activity relationship of 10-methyl-6-oxo-5-arylazo-6,7-dihydro-5H-[1,3]azaphospholo[1,5-d][1,4]benzodiazepin-2-phospha-3-ethoxycarbonyl-1-phosphorus dichlorides” (2006):

Legend:
Assay type in all cases: functional
Design in all cases: unit not given here
Aspergillus niger = test: Antifungal activity against Aspergillus niger ATCC 16404
Procedure, shortened: (§1)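 Fungal MIC by standard 2-fold serial dilution in Sabouraud dextrose agar, using compounds diluted from 1 mg/mL DMSO stocks. Plates receive about 10⁶ CFU/mL fungal suspension made from broth cultures, in triplicate, and are kept at 37 °C for 48–72 h. Clotrimazole is the reference drug.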

Candida albicans = test: Antifungal activity against Candida albicans ATCC 10231; procedure, shortened: as §1
Escherichia coli = test: Antibacterial activity against Escherichia coli ATCC 445
Procedure, shortened: (§2)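 Agar 2-fold serial dilution MIC on nutrient agar. Test compounds come from 1 mg/mL DMSO stocks. Inoculum is about 10⁷ CFU/mL bacterial suspension prepared from broth cultures. Plates are run in triplicate and incubated at 37 °C for 16–47 h. Ampicillin trihydrate is the reference drug, tested under the same conditions.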

Bacillus subtilis = test: Antibacterial activity against Bacillus subtilis ATCC 6633; procedure, shortened: as §2

Structure (SMILES)	-Log MIC (Aspergillus niger)	-Log MIC (Candida albicans)	-Log MIC (Escherichia coli)	-Log MIC (Bacillus subtilis)
CCOC(=O)c1pc(P(Cl)Cl)c2n1[C@@H](N=Nc1cccc(CC)c1)C(=O)Nc1ccc(C)cc1-2 (stereo partly drawn)	4.82	4.61	4.88	4.68
CCOC(=O)c1pc(P(Cl)Cl)c2n1[C@@H](N=Nc1cccc(Cl)c1)C(=O)Nc1ccc(C)cc1-2 (stereo partly drawn)	4.68	4.47	4.54	4.46
CCOC(=O)c1pc(P(Cl)Cl)c2n1[C@@H](N=Nc1ccc(OC)cc1)C(=O)Nc1ccc(C)cc1-2 (stereo partly drawn)	4.39	4.24	4.26	4.29
CCOC(=O)c1pc(P(Cl)Cl)c2n1[C@@H](N=Nc1cccc(C)c1)C(=O)Nc1ccc(C)cc1-2 (stereo partly drawn)	4.31	4.17	4.22	4.25
CCOC(=O)c1pc(P(Cl)Cl)c2n1[C@@H](N=Nc1cccc(OC)c1)C(=O)Nc1ccc(C)cc1-2 (stereo partly drawn)	4.56	4.39	4.3	4.28
CCOC(=O)c1pc(P(Cl)Cl)c2n1[C@@H](N=Nc1cccc(C(=O)O)c1)C(=O)Nc1ccc(C)cc1-2 (stereo partly drawn)	4.48	4.32	4.36	4.37
CCOC(=O)c1pc(P(Cl)Cl)c2n1[C@@H](N=Nc1ccc(Cl)cc1)C(=O)Nc1ccc(C)cc1-2 (stereo partly drawn)	4.51	4.36	4.39	4.41
CCOC(=O)c1pc(P(Cl)Cl)c2n1[C@@H](N=Nc1ccc(C)cc1)C(=O)Nc1ccc(C)cc1-2 (stereo partly drawn)	4.22	4.09	4.17	4.22
CCOC(=O)c1pc(P(Cl)Cl)c2n1[C@@H](N=Nc1cccc(O)c1)C(=O)Nc1ccc(C)cc1-2 (stereo partly drawn)	4.25	4.11	4.2	4.22
CCOC(=O)c1pc(P(Cl)Cl)c2n1[C@@H](N=Nc1ccc(O)cc1)C(=O)Nc1ccc(C)cc1-2 (stereo partly drawn)	4.18	4.06	4.11	4.17
CCOC(=O)c1pc(P(Cl)Cl)c2n1[C@@H](N=Nc1ccc(OCC)cc1)C(=O)Nc1ccc(C)cc1-2 (stereo partly drawn)	4.74	4.59	4.74	4.83
CCOC(=O)c1pc(P(Cl)Cl)c2n1[C@@H](N=Nc1cccc(OCC)c1)C(=O)Nc1ccc(C)cc1-2 (stereo partly drawn)	4.89	4.78	5.04	4.96
CCOC(=O)c1pc(P(Cl)Cl)c2n1[C@@H](N=Nc1ccccc1)C(=O)Nc1ccc(C)cc1-2 (stereo partly drawn)	4.12	4.1	4.05	4.05
CCOC(=O)c1pc(P(Cl)Cl)c2n1[C@@H](N=Nc1cccc([N+](=O)[O-])c1)C(=O)Nc1ccc(C)cc1-2 (stereo partly drawn)	4.56	4.5	–	4.55
CCOC(=O)c1pc(P(Cl)Cl)c2n1[C@@H](N=Nc1ccc(CC)cc1)C(=O)Nc1ccc(C)cc1-2 (stereo partly drawn)	4.64	4.52	4.58	4.64
CCOC(=O)c1pc(P(Cl)Cl)c2n1[C@@H](N=Nc1ccc([N+](=O)[O-])cc1)C(=O)Nc1ccc(C)cc1-2 (stereo partly drawn)	4.45	4.32	4.61	4.52
